Experimental data taken from article PMC9220501 (Chemico-Biological Interactions, 2022).

What was measured:
Type in all cases: cell-based
malignant melanoma A375 = experiment: MTT cytotoxicity assay, A375; details: Homo sapiens, A-375, 72 h, read-out: IC50 A375
Outline: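 A375 cells were kept in RPMI 1640 with 10% FBS, 2 mM L-glutamine, 25 mM HEPES and penicillin-streptomycin at 37 °C and 5% CO2. Cells were seeded at 3000 per well and allowed to adhere for 20 h. They were treated for 72 h, and survival was read by MTT. IC50 is the mean ± SD of three independent experiments.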

[1] = tested on: cervical adenocarcinoma HeLa; experiment: MTT cytotoxicity assay, HeLa; details: Homo sapiens, 72 h, read-out: IC50 HeLa
[2] = tested on: colon adenocarcinoma LS174; experiment: MTT cytotoxicity assay, LS174; details: Homo sapiens, LS174, 72 h, read-out: IC50 LS174
[3] = tested on: chronic myelogenous leukemia K562 cells; experiment: MTT cytotoxicity assay, K562; details: Homo sapiens, K562, 72 h, read-out: IC50 K562
lung fibroblasts MRC-5 = experiment: MTT cytotoxicity assay, normal MRC-5; details: Homo sapiens, MRC5, 72 h, read-out: IC50 MRC-5
lung carcinoma A549 = experiment: MTT cytotoxicity assay, A549; details: Homo sapiens, A549, 72 h, read-out: IC50 A549

SMILES	IC50 (malignant melanoma A375) [µM]	IC50 [1] [µM]	IC50 [2] [µM]	IC50 [3] [µM]	IC50 (lung fibroblasts MRC-5) [µM]	IC50 (lung carcinoma A549) [µM]
COC(=O)C1=C(C)N(C)C(=S)NC1c1ccccc1 (centres unmarked) [4a, Methyl 1,2,3,4-tetrahydro-1,6-dimethyl-2-thioxo-4-phenylpyrimidine-5-carboxylate]	123 ± 7.17	128 ± 15.4	170.5 ± 1.28	163 ± 4.62	92.97 ± 0.59	
COC(=O)C1=C(C)N(C)C(=S)NC1c1ccc(Cl)cc1 (centres unmarked) [4b, Methyl 4-(4′-chlorophenyl)-1,2,3,4-tetrahydro-1,6-dimethyl-2-thioxopyrimidine-5-carboxylate]	102 ± 6.26	81.8 ± 9.57	153 ± 9.08	95.9 ± 1.85	28.2 ± 0.32	123 ± 6.05
COC(=O)C1=C(C)N(C)C(=S)NC1c1ccc([N+](=O)[O-])cc1 (centres unmarked) [4c, Methyl 4-(4′-nitrophenyl)-1,2,3,4-tetrahydro-1,6-dimethyl-2-thioxopyrimidine-5-carboxylate]	158 ± 7.84	122 ± 12.8	185 ± 5.5	193 ± 3.75	88.9 ± 6.31	
COC(=O)C1=C(C)N(C)C(=S)NC1c1ccc(C(=O)O)cc1 (centres unmarked) [4d, 4-(5-(methoxycarbonyl)-1,2,3,4-tetrahydro-1,6-dimethyl-2-thioxopyrimidin-4-yl)benzoic acid]	199.6 ± 0.59	139 ± 7.64	> 200	195 ± 7.62	169 ± 8.98	
COC(=O)C1=C(C)N(C)C(=S)NC1c1ccc(O)c(OC)c1 (centres unmarked) [4e, Methyl 1,2,3,4-tetrahydro-4-(4′-hydroxy-3′-methoxyphenyl)-1,6-dimethyl-2-thioxopyrimidine-5-carboxylate]	176 ± 2.9	157 ± 6.52	196 ± 2.87	197 ± 0.54	114 ± 2.36	
